Reference: ChEMBL document CHEMBL1275500, “Characterization of the new metallo-beta-lactamase VIM-13 and its integron-borne gene from a Pseudomonas aeruginosa clinical isolate in Spain” (Antimicrob Agents Chemother, 2008)
Values after ≈ are worked out from the molar mass of the structure shown.

Experiments:
Pseudomonas aeruginosa [1] = experiment: Antimicrobial activity against Pseudomonas aeruginosa isolate PA-SD2 harboring blaVIM-1 gene by Etest method; assay type: functional
Pseudomonas aeruginosa [2] = experiment: Antimicrobial activity against Pseudomonas aeruginosa isolate PA-SL2 harboring blaVIM-13 gene by Etest method; assay type: functional
Pseudomonas aeruginosa [3] = experiment: Antimicrobial activity against Pseudomonas aeruginosa PAO1 harboring pUCP carrying VIM-1 gene by Etest method; assay type: functional
Method in brief: (§1)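 Etest MICs of piperacillin, piperacillin-tazobactam, ceftazidime, cefepime, cefotaxime, aztreonam, imipenem and meropenem, run per manufacturer's recommendations. Strains were E. coli XL1-Blue or P. aeruginosa PAO1 carrying pUCP24-derived plasmids with blaVIM-1 or blaVIM-13 (cloned by EcoRI) inserted in the lacZ-promoter orientation. E. coli transformants were selected on 10 μg/ml gentamicin MacConkey agar; PAO1 electroporants were selected on 50 μg/ml gentamicin LB agar.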

Pseudomonas aeruginosa [4] = experiment: Antimicrobial activity against Pseudomonas aeruginosa PAO1 harboring pUCP carrying VIM-13 gene by Etest method; assay type: functional; method in brief: as §1
Pseudomonas aeruginosa [5] = experiment: Antimicrobial activity against Pseudomonas aeruginosa PAO1 by Etest method; assay type: functional
Escherichia coli [6] = experiment: Antimicrobial activity against Escherichia coli XL1-Blue harboring pUCP carrying VIM-1 gene by Etest method; assay type: functional; method in brief: as §1
Escherichia coli [7] = experiment: Antimicrobial activity against Escherichia coli XL1-Blue harboring pUCP carrying VIM-13 gene by Etest method; assay type: functional; method in brief: as §1
Escherichia coli [8] = experiment: Antimicrobial activity against Escherichia coli XL1-Blue by Etest method; assay type: functional
Pseudomonas aeruginosa [9] = experiment: Antimicrobial activity against Pseudomonas aeruginosa isolate PA-SD2 harboring blaVIM-1 gene by Etest method in presence of Tazobactam; assay type: functional
Pseudomonas aeruginosa [10] = experiment: Antimicrobial activity against Pseudomonas aeruginosa isolate PA-SL2 harboring blaVIM-13 gene by Etest method in presence of Tazobactam; assay type: functional
Pseudomonas aeruginosa [11] = experiment: Antimicrobial activity against Pseudomonas aeruginosa PAO1 harboring pUCP carrying VIM-1 gene by Etest method in presence of Tazobactam; assay type: functional
Pseudomonas aeruginosa [12] = experiment: Antimicrobial activity against Pseudomonas aeruginosa PAO1 harboring pUCP carrying VIM-13 gene by Etest method in presence of Tazobactam; assay type: functional
Pseudomonas aeruginosa [13] = experiment: Antimicrobial activity against Pseudomonas aeruginosa PAO1 by Etest method in presence of Tazobactam; assay type: functional
Method in brief: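 Etest MICs of piperacillin-tazobactam for P. aeruginosa PAO1 electroporated with pUCP24 carrying cloned blaVIM-1 or blaVIM-13, with the insert in lacZ promoter orientation. Transformants were selected on 50 μg/ml gentamicin LB agar. Testing followed the manufacturer's recommendations, with CLSI breakpoints.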

Escherichia coli [14] = experiment: Antimicrobial activity against Escherichia coli XL1-Blue harboring pUCP carrying VIM-1 gene by Etest method in presence of Tazobactam; assay type: functional; method in brief: as §1
Escherichia coli [15] = experiment: Antimicrobial activity against Escherichia coli XL1-Blue harboring pUCP carrying VIM-13 gene by Etest method in presence of Tazobactam; assay type: functional
Method in brief: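 blaVIM-13 was PCR-amplified, passed through pGEM-T, and moved as an EcoRI fragment into pUCP24, with the insert oriented with the lacZ promoter (checked by PCR and sequencing). It was transformed into CaCl2-competent E. coli XL1-Blue and selected on MacConkey agar with 10 μg/ml gentamicin. Piperacillin-tazobactam MIC was read by Etest strip.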

Escherichia coli [16] = experiment: Antimicrobial activity against Escherichia coli XL1-Blue by Etest method in presence of Tazobactam; assay type: functional
[17] = system: CC(=O)OCC1=C(C(=O)O)N2C(=O)[C@@H](NC(=O)Cc3cccs3)[C@H]2SC1; experiment: (§2) Activity of Pseudomonas aeruginosa VIM-1 beta-lactamase
Method in brief: (§3)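 GST-fused VIM-1 lacking signal peptide, purified, dialyzed in 50 mM HEPES pH 7.5 with 50 μM ZnSO4. Beta-lactam hydrolysis followed spectrophotometrically at 25°C in 50 mM HEPES pH 7.5, 50 μM ZnSO4, 20 μg/ml BSA.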

[18] = system: CC(C)(O/N=C(\C(=O)N[C@@H]1C(=O)N2C(C(=O)[O-])=C(C[n+]3ccccc3)CS[C@H]12)c1csc(N)n1)C(=O)O; experiment: as §2; method in brief: as §3
[19] = system: CC1(C)S[C@@H]2[C@H](NC(=O)Cc3ccccc3)C(=O)N2[C@H]1C(=O)O; experiment: as §2; method in brief: as §3
[20] = system: CC1(C)S[C@@H]2[C@H](NC(=O)[C@H](N)c3ccccc3)C(=O)N2[C@H]1C(=O)O; experiment: as §2; method in brief: as §3
[21] = system: CCN1CCN(C(=O)N[C@@H](C(=O)N[C@@H]2C(=O)N3[C@@H]2SC(C)(C)[C@@H]3C(=O)O)c2ccccc2)C(=O)C1=O; experiment: as §2; method in brief: as §3
[22] = system: CO/N=C(\C(=O)N[C@@H]1C(=O)N2C(C(=O)O)=C(COC(C)=O)CS[C@H]12)c1csc(N)n1; experiment: as §2; method in brief: as §3
[23] = system: CO/N=C(\C(=O)N[C@@H]1C(=O)N2C(C(=O)O)=C(COC(N)=O)CS[C@H]12)c1ccco1; experiment: as §2; method in brief: as §3
[24] = system: C[C@@H](O)[C@H]1C(=O)N2C(C(=O)O)=C(S[C@@H]3CN[C@H](C(=O)N(C)C)C3)[C@H](C)[C@H]12; experiment: as §2; method in brief: as §3
[25] = system: CC(=O)OCC1=C(C(=O)O)N2C(=O)[C@@H](NC(=O)Cc3cccs3)[C@H]2SC1; experiment: (§4) Ratio of Kcat to Km for Pseudomonas aeruginosa VIM-1 beta-lactamase; method in brief: as §3
[26] = system: CC(C)(O/N=C(\C(=O)N[C@@H]1C(=O)N2C(C(=O)[O-])=C(C[n+]3ccccc3)CS[C@H]12)c1csc(N)n1)C(=O)O; experiment: as §4; method in brief: as §3
[27] = system: CC1(C)S[C@@H]2[C@H](NC(=O)[C@H](N)c3ccccc3)C(=O)N2[C@H]1C(=O)O; experiment: as §4; method in brief: as §3
[28] = system: CCN1CCN(C(=O)N[C@@H](C(=O)N[C@@H]2C(=O)N3[C@@H]2SC(C)(C)[C@@H]3C(=O)O)c2ccccc2)C(=O)C1=O; experiment: as §4; method in brief: as §3
[29] = system: C[C@@H](O)[C@H]1C(=O)N2C(C(=O)O)=C(S[C@@H]3CN[C@H](C(=O)N(C)C)C3)[C@H](C)[C@H]12; experiment: as §4; method in brief: as §3
[30] = system: CC(=O)OCC1=C(C(=O)O)N2C(=O)[C@@H](NC(=O)Cc3cccs3)[C@H]2SC1; details: Pseudomonas aeruginosa
[31] = system: CC(C)(O/N=C(\C(=O)N[C@@H]1C(=O)N2C(C(=O)[O-])=C(C[n+]3ccccc3)CS[C@H]12)c1csc(N)n1)C(=O)O; details: Pseudomonas aeruginosa
[32] = system: CC1(C)S[C@@H]2[C@H](NC(=O)Cc3ccccc3)C(=O)N2[C@H]1C(=O)O; details: Pseudomonas aeruginosa
[33] = system: CC1(C)S[C@@H]2[C@H](NC(=O)[C@H](N)c3ccccc3)C(=O)N2[C@H]1C(=O)O; details: Pseudomonas aeruginosa
[34] = system: CCN1CCN(C(=O)N[C@@H](C(=O)N[C@@H]2C(=O)N3[C@@H]2SC(C)(C)[C@@H]3C(=O)O)c2ccccc2)C(=O)C1=O; details: Pseudomonas aeruginosa
[35] = system: CO/N=C(\C(=O)N[C@@H]1C(=O)N2C(C(=O)O)=C(COC(C)=O)CS[C@H]12)c1csc(N)n1; details: Pseudomonas aeruginosa
[36] = system: CO/N=C(\C(=O)N[C@@H]1C(=O)N2C(C(=O)O)=C(COC(N)=O)CS[C@H]12)c1ccco1; details: Pseudomonas aeruginosa
[37] = system: C[C@@H](O)[C@H]1C(=O)N2C(C(=O)O)=C(S[C@@H]3CN[C@H](C(=O)N(C)C)C3)[C@H](C)[C@H]12; details: Pseudomonas aeruginosa
[38] = system: CC(=O)OCC1=C(C(=O)O)N2C(=O)[C@@H](NC(=O)Cc3cccs3)[C@H]2SC1; details: Pseudomonas aeruginosa; remark: listed apart in the source
[39] = system: CC(C)(O/N=C(\C(=O)N[C@@H]1C(=O)N2C(C(=O)[O-])=C(C[n+]3ccccc3)CS[C@H]12)c1csc(N)n1)C(=O)O; details: Pseudomonas aeruginosa; remark: listed apart in the source
[40] = system: CC1(C)S[C@@H]2[C@H](NC(=O)Cc3ccccc3)C(=O)N2[C@H]1C(=O)O; details: Pseudomonas aeruginosa; remark: listed apart in the source
[41] = system: CC1(C)S[C@@H]2[C@H](NC(=O)[C@H](N)c3ccccc3)C(=O)N2[C@H]1C(=O)O; details: Pseudomonas aeruginosa; remark: listed apart in the source
[42] = system: CCN1CCN(C(=O)N[C@@H](C(=O)N[C@@H]2C(=O)N3[C@@H]2SC(C)(C)[C@@H]3C(=O)O)c2ccccc2)C(=O)C1=O; details: Pseudomonas aeruginosa; remark: listed apart in the source
[43] = system: CO/N=C(\C(=O)N[C@@H]1C(=O)N2C(C(=O)O)=C(COC(C)=O)CS[C@H]12)c1csc(N)n1; details: Pseudomonas aeruginosa; remark: listed apart in the source
[44] = system: CO/N=C(\C(=O)N[C@@H]1C(=O)N2C(C(=O)O)=C(COC(N)=O)CS[C@H]12)c1ccco1; details: Pseudomonas aeruginosa; remark: listed apart in the source
[45] = system: C[C@@H](O)[C@H]1C(=O)N2C(C(=O)O)=C(S[C@@H]3CN[C@H](C(=O)N(C)C)C3)[C@H](C)[C@H]12; details: Pseudomonas aeruginosa; remark: listed apart in the source

Molecule: CCN1CCN(C(=O)N[C@@H](C(=O)N[C@@H]2C(=O)N3[C@@H]2SC(C)(C)[C@@H]3C(=O)O)c2ccccc2)C(=O)C1=O [PIPERACILLIN]
- MIC (Pseudomonas aeruginosa [1]): > 256 µg/mL
- MIC (Pseudomonas aeruginosa [2]): > 256 µg/mL
- MIC (Pseudomonas aeruginosa [3]): 64 µg/mL (≈ 124 µM)
- MIC (Pseudomonas aeruginosa [4]): 192 µg/mL (≈ 371 µM)
- MIC (Pseudomonas aeruginosa [5]): 3 µg/mL (≈ 5.8 µM)
- MIC (Escherichia coli [6]): 6 µg/mL (≈ 11.6 µM)
- MIC (Escherichia coli [7]): 8 µg/mL (≈ 15.5 µM)
- MIC (Escherichia coli [8]): 1.5 µg/mL (≈ 2.9 µM)
- MIC (Pseudomonas aeruginosa [9]): > 256 µg/mL
- MIC (Pseudomonas aeruginosa [10]): > 256 µg/mL
- MIC (Pseudomonas aeruginosa [11]): 48 µg/mL
- MIC (Pseudomonas aeruginosa [12]): 192 µg/mL
- MIC (Pseudomonas aeruginosa [13]): 3 µg/mL
- MIC (Escherichia coli [14]): 6 µg/mL
- MIC (Escherichia coli [15]): 8 µg/mL
- MIC (Escherichia coli [16]): 1 µg/mL

Molecule: Beta-lactamase VIM-1 (Pseudomonas aeruginosa) (from UniProt Q9XAY4)
- Km [17]: 135 µM
- kcat [17]: 449 s⁻¹
- Km [18]: 1130 µM
- kcat [18]: 42 s⁻¹
- Km [19]: 1300 µM
- kcat [19]: 418 s⁻¹
- Km [20]: 1740 µM
- kcat [20]: 307 s⁻¹
- Km [21]: 1380 µM
- kcat [21]: 374 s⁻¹
- Km [22]: 285 µM
- kcat [22]: 204 s⁻¹
- Km [23]: 148 µM
- kcat [23]: 239 s⁻¹
- Km [24]: 72 µM
- kcat [24]: 20 s⁻¹
- kcat/Km [25]: 3.3e+06 M⁻¹ s⁻¹
- kcat/Km [26]: 3.7 M⁻¹ s⁻¹
- kcat/Km [27]: 180000 M⁻¹ s⁻¹
- kcat/Km [28]: 270000 M⁻¹ s⁻¹
- kcat/Km [29]: 280000 M⁻¹ s⁻¹

Molecule: Class B carbapenemase VIM-13 (Pseudomonas aeruginosa) (from UniProt Q2HY42)
- Km [30]: 76 µM
- kcat [30]: 656 s⁻¹
- Km [31]: 509 µM
- kcat [31]: 10 s⁻¹
- Km [32]: 1130 µM
- kcat [32]: 757 s⁻¹
- Km [33]: 197 µM
- kcat [33]: 67 s⁻¹
- Km [34]: 729 µM
- kcat [34]: 362 s⁻¹
- Km [35]: 233 µM
- kcat [35]: 612 s⁻¹
- Km [36]: 56 µM
- kcat [36]: 283 s⁻¹
- Km [37]: 15.5 µM
- kcat [37]: 9 s⁻¹
- kcat/Km [38]: 8.6e+06 M⁻¹ s⁻¹
- kcat/Km [39]: 1.9 M⁻¹ s⁻¹
- kcat/Km [40]: 670000 M⁻¹ s⁻¹
- kcat/Km [41]: 340000 M⁻¹ s⁻¹
- kcat/Km [42]: 490000 M⁻¹ s⁻¹
- kcat/Km [43]: 2.6e+06 M⁻¹ s⁻¹
- kcat/Km [44]: 5e+06 M⁻¹ s⁻¹
- kcat/Km [45]: 592000 M⁻¹ s⁻¹
